From ChEMBL document CHEMBL2331357, “Bioassay-guided isolation of proanthocyanidins with antiangiogenic activities” (J Nat Prod, 2013)
Activity calls are given as the source filed them. The rule behind the calls is not given here.

Experiments:
MCF7 = assay: Cytotoxicity against human MCF7 cells after 24 to 72 hrs by MTT assay; type: cell-based
Outline: (§1)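 Cells kept in DMEM with 10% FBS, 2 mM L-glutamine, penicillin/streptomycin, 37 °C, 5% CO2, subcultured every two days. Seeded at 1 × 10^4 cells/well and grown without or with various compound concentrations; cell number quantified by MTT conversion at 24, 48 and 72 h. IC50 from at least two independent experiments in triplicate.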

Placenta growth factor = molecular target: T1, Placenta growth factor (Homo sapiens, UniProt P49763); assay: Binding affinity to recombinant PIGF1 (unknown origin) measured for 60 seconds by surface plasmon resonance assay
T1 sequence (P49763 whole entry): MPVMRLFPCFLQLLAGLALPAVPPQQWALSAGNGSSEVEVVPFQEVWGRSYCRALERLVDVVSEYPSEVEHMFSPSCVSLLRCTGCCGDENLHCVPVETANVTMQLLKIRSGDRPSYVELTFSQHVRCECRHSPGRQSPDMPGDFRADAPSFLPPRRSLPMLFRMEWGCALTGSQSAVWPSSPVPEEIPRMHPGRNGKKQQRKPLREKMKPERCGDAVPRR
Outline: (§2)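 Biacore CM5 chip; proteins (100 μg/mL in 10 mM NaOAc, pH 5.0) amine-coupled to 8−12 kRU alongside BSA and unmodified reference surfaces. Compounds from 4 mM DMSO stocks diluted 1:200 in PBS (10 mM NaH2PO4, 150 mM NaCl, pH 7.4; final DMSO 0.5%), 2-fold six-point series typically 0.025−1 μM, triplicate aliquots with buffer blanks. Association and dissociation recorded; thermodynamic KD derived.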

Jurkat = assay: Cytotoxicity against human Jurkat cells after 24 to 72 hrs by MTT assay; type: cell-based; outline: as §1
[1] = molecular target: T2, Vascular endothelial growth factor A, long form (Homo sapiens, UniProt P15692); assay: Binding affinity to recombinant VEGFA (unknown origin) measured for 60 seconds by surface plasmon resonance assay; outline: as §2
T2 sequence (P15692 whole entry): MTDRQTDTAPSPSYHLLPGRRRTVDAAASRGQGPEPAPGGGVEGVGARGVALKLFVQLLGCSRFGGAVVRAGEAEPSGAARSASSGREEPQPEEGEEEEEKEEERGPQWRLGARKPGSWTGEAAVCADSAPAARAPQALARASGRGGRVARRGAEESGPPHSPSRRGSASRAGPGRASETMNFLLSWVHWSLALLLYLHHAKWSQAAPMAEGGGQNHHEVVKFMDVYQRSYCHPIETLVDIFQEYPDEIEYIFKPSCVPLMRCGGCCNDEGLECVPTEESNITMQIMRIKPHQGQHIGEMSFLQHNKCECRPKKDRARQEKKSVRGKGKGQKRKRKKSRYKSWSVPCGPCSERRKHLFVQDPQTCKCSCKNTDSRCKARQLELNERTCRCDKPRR

[2] = molecular target: T3, Vascular endothelial growth factor receptor 1 (Homo sapiens, UniProt P17948); assay: Inhibition of recombinant VEGF-A/VEGFR-1 (unknown origin) interaction after 1 hr by ELISA
T3 sequence (P17948 whole entry): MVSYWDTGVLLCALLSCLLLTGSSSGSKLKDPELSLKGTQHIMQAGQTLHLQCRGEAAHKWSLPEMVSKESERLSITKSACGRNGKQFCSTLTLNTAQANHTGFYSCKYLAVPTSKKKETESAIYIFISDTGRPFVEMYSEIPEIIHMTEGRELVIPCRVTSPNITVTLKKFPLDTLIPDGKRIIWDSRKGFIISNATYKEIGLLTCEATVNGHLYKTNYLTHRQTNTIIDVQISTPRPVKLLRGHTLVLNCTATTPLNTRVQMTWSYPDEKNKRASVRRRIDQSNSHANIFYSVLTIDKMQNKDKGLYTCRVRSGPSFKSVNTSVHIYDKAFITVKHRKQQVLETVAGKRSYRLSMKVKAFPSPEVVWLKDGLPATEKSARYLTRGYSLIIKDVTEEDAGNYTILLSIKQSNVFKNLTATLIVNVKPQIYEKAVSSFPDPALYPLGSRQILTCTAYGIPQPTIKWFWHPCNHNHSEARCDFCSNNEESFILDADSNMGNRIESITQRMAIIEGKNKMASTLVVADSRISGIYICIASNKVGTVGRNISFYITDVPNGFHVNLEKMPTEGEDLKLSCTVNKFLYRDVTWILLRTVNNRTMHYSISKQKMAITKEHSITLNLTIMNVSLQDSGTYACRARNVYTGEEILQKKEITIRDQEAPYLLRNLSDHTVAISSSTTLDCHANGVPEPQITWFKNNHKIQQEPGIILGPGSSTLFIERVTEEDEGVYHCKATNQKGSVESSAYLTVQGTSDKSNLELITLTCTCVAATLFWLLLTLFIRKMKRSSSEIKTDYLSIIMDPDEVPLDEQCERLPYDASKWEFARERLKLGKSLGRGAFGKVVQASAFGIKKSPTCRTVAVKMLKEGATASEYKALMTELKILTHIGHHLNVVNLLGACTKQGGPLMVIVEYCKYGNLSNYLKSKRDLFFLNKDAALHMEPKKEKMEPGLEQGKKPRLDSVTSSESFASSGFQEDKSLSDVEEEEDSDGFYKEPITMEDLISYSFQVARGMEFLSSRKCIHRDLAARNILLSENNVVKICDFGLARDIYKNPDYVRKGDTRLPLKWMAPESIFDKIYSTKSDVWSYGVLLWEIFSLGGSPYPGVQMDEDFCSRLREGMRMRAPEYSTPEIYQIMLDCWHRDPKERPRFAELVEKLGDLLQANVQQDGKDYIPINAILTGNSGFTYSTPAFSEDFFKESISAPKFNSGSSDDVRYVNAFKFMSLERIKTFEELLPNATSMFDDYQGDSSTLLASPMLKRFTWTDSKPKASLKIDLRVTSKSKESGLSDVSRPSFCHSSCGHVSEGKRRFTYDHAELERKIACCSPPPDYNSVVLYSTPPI
Outline: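 Competitive ELISA: Fc/VEGFR-1 coated at 0.5 μg/mL for 16 h at RT, blocked 3 h with 1% BSA. PlGF-1 (5 ng/mL) or VEGF-A (10 ng/mL) in PBS with 0.1% BSA, 5 mM EDTA, 0.004% Tween 20 added with DMSO-dissolved compound, 1 h 37 °C then 1 h RT. Biotinylated anti-ligand antibody, avidin–biotin-HRP, o-phenylenediamine/H2O2 detection at 490 nm; triplicate points, repeated twice.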

Gallus gallus [3] = species: Gallus gallus; assay: Antiangiogenic activity in chicken embryo chorioallantoic membrane model assessed as reduction of capillary formation at 2 ug/egg after 4 days; type: functional, tissue-based
Outline: (§3)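 Fertilized chicken eggs incubated at 37 °C, humidified, turned several times; after 4 days a 1 cm2 window opened on the broad side. Test material applied per egg; controls received albumen (100 μL/egg); retinoic acid 2 μg/egg as positive control; at least five eggs per dose. Eggs reincubated two days, then vessels photographed under microscope; branch points compared with albumen controls; mean ± SD of three experiments, Student's t-test.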

Gallus gallus [4] = species: Gallus gallus; assay: Antiangiogenic activity in chicken embryo chorioallantoic membrane model assessed as inhibition of blood vessels growth at 2 ug/egg after 4 days; type: functional, tissue-based; outline: as §3
[5] = Antiangiogenic activity in chicken embryo chorioallantoic membrane model assessed as inhibition of blood vessels growth after 4 days; type: functional, tissue-based, Gallus gallus; outline: as §3
Gallus gallus [6] = species: Gallus gallus; assay: Antiangiogenic activity in chicken embryo chorioallantoic membrane model assessed as reduction of junction of blood vessels at 10 ug/egg after 4 days; type: functional, tissue-based; outline: as §3
Gallus gallus [7] = species: Gallus gallus; assay: Antiangiogenic activity in chicken embryo chorioallantoic membrane model assessed as reduction of number of blood vessels at 10 ug/egg after 4 days; type: functional, tissue-based; outline: as §3
Gallus gallus [8] = species: Gallus gallus; assay: Antiangiogenic activity in chicken embryo chorioallantoic membrane model assessed as inhibition of blood vessels growth at 10 ug/egg after 4 days; type: functional, tissue-based; outline: as §3
Gallus gallus [9] = species: Gallus gallus; assay: Antiangiogenic activity in chicken embryo chorioallantoic membrane model assessed as reduction of length of blood vessels at 10 ug/egg after 4 days; type: functional, tissue-based; outline: as §3
[10] = molecular target: T3, Vascular endothelial growth factor receptor 1; assay: Inhibition of recombinant PlGF-1/VEGFR-1 (unknown origin) interaction after 1 hr by ELISA
Gallus gallus [11] = species: Gallus gallus; assay: Antiangiogenic activity in chicken embryo chorioallantoic membrane model assessed as reduction of size of blood vessels at 10 ug/egg after 4 days; type: functional, tissue-based; outline: as §3

SMILES	IC50 (MCF7)	Kd (Placenta growth factor; read-out: Kd)	IC50 (Jurkat)	Kd ([1]; read-out: Kd)	further results
Oc1cc(O)c2c(c1)O[C@@]1(c3ccc(O)c(O)c3)Oc3cc(O)c4c(c3[C@@H]2[C@H]1O)O[C@H](c1ccc(O)c(O)c1)[C@@H](O)C4 [PROANTHOCYANIDIN A1]	> 70 µM	0.394 µM	> 70 µM	0.476 µM	
Oc1cc(O)c2c(c1)O[C@@]1(c3ccc(O)c(O)c3)Oc3cc(O)c4c(c3[C@@H]2[C@H]1O)O[C@H](c1ccc(O)c(O)c1)[C@H](O)C4 [PROANTHOCYANIDIN A2]	> 70 µM		> 70 µM		Kd (Placenta growth factor): Not Active; Kd [1]: Not Active
Oc1ccc([C@H]2Oc3c(c(O)cc4c3[C@H]3c5c(O)cc(O)cc5O[C@@](c5ccc(O)c(O)c5)(O4)[C@@H]3O)C[C@@H]2O)cc1 [GERANIN B]	> 70 µM	0.023 µM	> 70 µM	0.048 µM	IC50 [2]: 65 µM
CC1=C(/C=C/C(C)=C/C=C/C(C)=C/C(=O)O)C(C)(C)CCC1					Activity (Gallus gallus [3]): Active; growth inhibition (GI) (Gallus gallus [4]): 75.5%
Oc1ccc([C@@H]2C[C@@H](c3c(O)cc(O)c4c3O[C@H](c3ccc(O)cc3)[C@@H](O)C4)c3c(O)cc(O)cc3O2)cc1	> 70 µM	0.011 µM	> 70 µM	0.016 µM	IC50 [2]: 50 µM; IC50 [5]: 9.79 µg; Activity (Gallus gallus [6]): Active; Activity (Gallus gallus [7]): Active; growth inhibition (GI) (Gallus gallus [8]): 56.2%; Activity (Gallus gallus [9]): Active; IC50 [10]: 15 µM; Activity (Gallus gallus [11]): Active
Oc1ccc([C@@H]2C[C@@H](c3c(O)cc(O)c4c3O[C@H](c3ccc(O)cc3)[C@H](O)C4)c3c(O)cc(O)cc3O2)cc1	> 70 µM		> 70 µM		Kd (Placenta growth factor): Not Active; Kd [1]: Not Active
O=c1cc(-c2ccc(O)c(-c3c(O)cc(O)c4c(=O)cc(-c5ccc(O)cc5)oc34)c2)oc2cc(O)cc(O)c12 [AMENTOFLAVONE]		0.0082 µM		0.0165 µM	
